Series [1] deals with Daoy. Nature of the series: Cytotoxicity against human DaOY cells assessed as reduction in cell viability incubated for 72 hrs by AlamarBlue cell viability assay. The class given is functional, cell-based. The method, boiled down:
(§1)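 Cells treated at increasing concentrations, with viability read 72 hours post-treatment by alamar blue assay. Data are mean ± S.E.M. from 3 independent experiments.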

Series [2] in a line: Drug uptake in human DaOY cells assessed as drug internalization at 0.1 to 1000 uM incubated for 24 hrs using C-terminal FITC-labeled compound by flow cytometry. The format is ADME, cell-based. The method, boiled down: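 FITC-labelled peptide at differing concentrations for 24 h, then cell-associated green fluorescence intensity measured by flow cytometry. Cells given non-fluorescent peptide served as control; n = 3 independent experiments.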

The nature of series [3]: Solubility of the compound in water using C-terminal FITC-labeled compound. The format is physicochemical. The settings on record: buffer.
Series [4] deals with MRC5. As to the kind of experiment: Cytotoxicity against human MRC5 cells assessed as reduction in cell viability incubated for 72 hrs. The class given is cell-based. The conditions noted are these: mrc5, 72 h. Put shortly:
as §1

Series [5] can be described thus: Cytotoxicity against human NHA cells assessed as reduction in cell viability incubated for 72 hrs. The class given is cell-based. Put shortly: as §1
Series [6] relates to Daoy. As to the kind of experiment: Binding affinity to human DaOY cell surface measured after 15 mins incubation using C-terminal FITC labeled compound by Live cell confocal microscopy. The class given is cell-based.
Series [7] can be described thus: Drug uptake in human DaOY cells assessed as drug internalization at 0.25 to 100 uM incubated for 24 hrs using C-terminal FITC labeled compound by confocal microscopy. The format is ADME, cell-based. Put shortly: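 Medulloblastoma cells exposed 24 h to fluorescently labelled peptide at 0.25 μM, 25 μM and 100 μM, then imaged by confocal microscopy. Cell membrane stained red, nucleus blue, peptide green. Untreated cells served as control.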

Series [8] deals with Daoy. As to the kind of experiment: Cytotoxicity against human DaOY cells assessed as reduction in cell viability incubated for 72 hrs. The class given is cell-based. The method, boiled down:
as §1

Series [9] can be described thus: Stability of the compound in water using C-terminal FITC-labeled compound. The format is physicochemical. The settings on record: buffer.
A short description of series [10]: Selectivity index, ratio of IC50 for human NHA cells to IC50 for human DaOY cells incubated for 72 hrs by AlamarBlue cell viability assay.
Series [11] relates to MRC5. Nature of the series: Cytotoxicity against human MRC5 cells assessed as reduction in cell viability incubated for 72 hrs by AlamarBlue cell viability assay. The class given is cell-based. The settings on record: MRC5, 72 h. The method, boiled down: as §1
Series [12] is described as follows: Ratio of IC50 of compound to IC50 of doxorubicin for cytotoxicity against human NHA cells assessed as reduction in cell viability incubated for 72 hrs by AlamarBlue cell viability assay. The format is cell-based. The conditions noted are these: read-out: Ratio IC50.
Series [13] can be described thus: Cytotoxicity against human NHA cells assessed as reduction in cell viability incubated for 72 hrs by AlamarBlue cell viability assay. The format is cell-based. Put shortly:
as §1

The nature of series [14]: Drug uptake in human DaOY cells assessed as drug localization by measuring punctuate pattern of expression throughout cell cytoplasm, perinuclear and nuclear region at 0.25 uM measured after 15 to 30 mins by confocal microscopy. The class given is ADME, cell-based.
The nature of series [15]: Drug uptake in human DaOY cells assessed as secondary lifetime at 0.25 uM measured after 3 hrs by fluorescence live imaging microscopy analysis. The format is ADME, cell-based.
A short description of series [16]: Drug uptake in human DaOY cells assessed as drug internalization at 0.25 uM pretreated with actin polymerization inhibitor/macropinocytosis inhibitor, cytochalasin D 1 hr prior to compound addition and measured after 3 hrs by flow cytometry. The class given is ADME, cell-based. The method, boiled down: (§2)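 To probe endocytic routes, cells were first pre-treated with non-toxic concentrations of one of four inhibitors before compound exposure. The inhibitors were genistein (caveolae), cytochalasin D (actin/macropinocytosis), amiloride hydrochloride (caveolae/macropinocytosis) and chlorpromazine hydrochloride (clathrin).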

Series [17] in a line: Ratio of IC50 of compound to IC50 of doxorubicin for cytotoxicity against human MRC5 cells assessed as reduction in cell viability incubated for 72 hrs by AlamarBlue cell viability assay. The format is cell-based. The conditions noted are these: read-out: Ratio IC50.
Series [18] is described as follows: Drug uptake in human DaOY cells assessed as drug internalization at 0.25 uM measured after 3 hrs by flow cytometry. The class given is ADME, cell-based.
Series [19] can be described thus: Drug uptake in human DaOY cells assessed as primary life time at 0.25 uM measured after 3 hrs by fluorescence live imaging microscopy analysis. The format is ADME, cell-based.
Series [20] is described as follows: Stability in mouse serum at 250 uM incubated for up to 4 hrs MALDI-TOF analysis. The format is ADME, cell-free.
Series [21] in a line: Stability in human serum at 250 uM incubated for up to 4 hrs MALDI-TOF analysis. The format is ADME, cell-free.
Series [22] can be described thus: Selectivity index, ratio of IC50 for human MRC5 cells to IC50 for human DaOY cells incubated for 72 hrs by AlamarBlue cell viability assay.
The nature of series [23]: Stability in human serum incubated for up to 4 hrs by LC-MS/MS analysis. The format is ADME, cell-free.
A short description of series [24]: Drug uptake in human DaOY cells assessed as drug internalization at 0.25 uM measured after 15 to 60 mins by confocal microscopy. The format is ADME, cell-based.
Series [25] is described as follows: Stability in mouse serum incubated for up to 4 hrs by LC-MS/MS analysis. The class given is ADME, cell-free.
Series [26] in a line: Drug uptake in human DaOY cells assessed as drug localization in cytoplasm at 0.25 uM pretreated with actin polymerization inhibitor/macropinocytosis inhibitor, cytochalasin D 1 hr prior to compound addition and measured after 3 hrs by fluorescence live imaging microscopy analysis. The format is ADME, cell-based.
The nature of series [27]: Drug uptake in human DaOY cells assessed as drug internalization at 0.25 uM pretreated with clathrin-mediated endocytosis inhibitor, chlorpromazine hydrochloride 1 hr prior to compound addition and measured after 3 hrs by flow cytometry. The class given is ADME, cell-based. The method, boiled down: as §2
Series [28] in a line: Drug uptake in human DaOY cells assessed as drug internalization at 0.25 uM pretreated with caveloae/macropinocytosis inhibitor, amiloride hydrochloride 1 hr prior to compound addition and measured after 3 hrs by flow cytometry. The class given is ADME, cell-based. The method, boiled down:
as §2

Series [29] can be described thus: Drug uptake in human DaOY cells assessed as drug localization in perinuclear and nuclear regions of cell at 0.25 uM measured after 15 to 30 mins by confocal microscopy. The class given is ADME, cell-based.
Series [30] is described as follows: Drug uptake in human DaOY cells assessed as drug internalization at 0.25 uM pretreated with caveloae-uptake inhibitor, genistein 1 hr prior to compound addition and measured after 3 hrs by flow cytometry. The format is ADME, cell-based. Put shortly:
as §2

Series [31] can be described thus: Drug uptake in human DaOY cells assessed as drug localization in nucleus at 0.25 uM measured after 3 hrs by […]. The format is ADME, cell-based.
The nature of series [32]: Drug uptake in human DaOY cells assessed as drug localization in nucleus at 0.25 uM pretreated with actin polymerization inhibitor/macropinocytosis inhibitor, cytochalasin D 1 hr prior to compound addition and measured after 3 hrs by fluorescence live imaging microscopy analysis. The format is ADME, cell-based.

Activity calls are given as the source filed them. The calls are words filed in the database; no cut-off is given here. Peptide text beside a SMILES is read from it. * marks the point of attachment. Glutaryl(5-(14-O-Dox)) = COc1cccc2c1C(=O)c1c(O)c3c(c(O)c1C2=O)C[C@@](O)(C(=O)COC(=O)CCCC(=O)*)C[C@@H]3O[C@H]1C[C@H](N)[C@H](O)[C@H](C)O1 A value given as a limit tells only on which side of the number the result lay.

`COc1cccc2c1C(=O)c1c(O)c3c(c(O)c1C2=O)C[C@@](O)(C(=O)COC(=O)CCCC(=O)N[C@H](C(=O)NCC(=O)NCC(=O)N[C@@H](CC(C)C)C(=O)N[C@@H](CO)C(=O)N[C@@H](Cc1c[nH]cn1)C(=O)N[C@@H](CCCNC(=N)N)C(=O)O)C(C)C)C[C@@H]3O[C@H]1C[C@H](N)[C@H](O)[C@H](C)O1` ({Glutaryl(5-(14-O-Dox))}-VGGLSHR-OH): in the series with Daoy [1], the IC50 was found to be 130 nM.

For H-FSRPAFL-OH, the Drug uptake result in [2] and in [7] was “Active” each time. For the same compound, the solubility entry in [3] was “Soluble”. For the same compound, the Activity entry (in the series with MRC5 [4]; in series [5]; in the series on Daoy [8]) was “Non-Toxic” each time. Further, the result in the series with Daoy [6] was Active. In addition, the Stability result in series [9] was “Stable”.

Turning to `COc1cccc2c1C(=O)c1c(O)c3c(c(O)c1C2=O)C[C@@](O)(C(=O)COC(=O)CCCC(=O)N[C@@H](Cc1ccccc1)C(=O)N[C@@H](CO)C(=O)N[C@@H](CCCNC(=N)N)C(=O)N1CCC[C@H]1C(=O)N[C@@H](C)C(=O)N[C@@H](Cc1ccccc1)C(=O)N[C@@H](CC(C)C)C(=O)O)C[C@@H]3O[C@H]1C[C@H](N)[C@H](O)[C@H](C)O1` ({Glutaryl(5-(14-O-Dox))}-FSRPAFL-OH), the “Ratio IC50” value in series [10] came out at 33.7; in series [22] it was 430.2. Further, the IC50 in the series with MRC5 [11] was 10.8 µM; in series [13], 842 nM; with Daoy [1], 25 nM. The selectivity ratio at 72 h in series [12] is more than 7.4; in series [17] it was more than 72. Moreover, the Drug uptake entry in [14] is “Active”; in series [16], “Not Active”; in series [18], “Active”; in series [24] it was “Active”. Further, the Time is 1.3 nanoseconds in [15] and 4.3 nanoseconds in series [19]. Also, the Stability entry in series [20], in [21], in [23] and in series [25] was “Stable” in each case.

For the compound `COc1cccc2c1C(=O)c1c(O)c3c(c(O)c1C2=O)C[C@@](O)(C(=O)CO)C[C@@H]3O[C@H]1C[C@H](N)[C@H](O)[C@H](C)O1` [DOXORUBICIN], the “Ratio IC50” value is on record as 12.8 in series [10] and 16.8 in series [22]. The values for the half-maximal inhibitory concentration (IC50) (with MRC5 [11]; in series [13]; in the series with Daoy [1]) were 0.148 µM, 113 nM and 8.8 nM, respectively. Besides, the Drug uptake entry in series [26], in [27], in series [28], in [16], in series [29] and in [30] was “Active” in each case. The Drug uptake entry in series [24], in series [31] and in [32] was “Active” each time. In addition, the values for the Time in series [15] and in series [19] were 1.3 nanoseconds and 4.3 nanoseconds, respectively.

The values above are taken from ChEMBL document CHEMBL4402518, “Identification of Novel Medulloblastoma Cell-Targeting Peptides for Use in Selective Chemotherapy Drug Delivery” (J Med Chem, 2020).
